Assay results of several laboratories.

CNC(=O)c1cc(Oc2ccc(NC(=O)Nc3ccc(Cl)c(C(F)(F)F)c3)c(F)c2)ccn1 gave a Tmax of 162 min (male mouse; plasma; oral; 10 mg/kg; single dose).
For COc1nc(-c2cc(C)c(N[C@@H](C)c3cc(F)cc(F)c3)nn2)ccc1-n1cnc(C)c1, the Tmax was 60 min (male CD-1 mouse; plasma; oral; 5 mg/kg; single dose).
The Tmax of Cc1c(-c2cc3ccccc3n2Cc2ccc(F)cc2)nc2cc(C(=O)N3CCC[C@@H](N)C3)ccn12 is reported as 30 min (male BALB/c mouse; plasma; oral; 10 mg/kg).
The Tmax of CS(=O)(=O)CCNCc1ccc(-c2ccc3ncnc(Nc4ccc(OCc5cccc(F)c5)c(Cl)c4)c3c2)o1 is reported as 480 min (nude mouse; plasma; oral; 200 mg/kg; single dose).
For CC=Cc1ccc(O)c(OC)c1, the Tmax was 5 min (mouse; lung; intranasal; 100 mg/kg).
For O=S(=O)(c1ccc(-c2ccc3nccc(Nc4ccncn4)c3c2)cc1)N1CCOCC1, the Tmax was 15 min (female BALB/c mouse; plasma; intraperitoneal; 10 mg/kg).
Cc1cc(NC(=O)c2cccc3cc(-c4cccc5[nH]nc(N)c45)ccc23)ccc1F has a Tmax of 120 min (male CD-1 mouse; brain; oral; 10 mg/kg).
COc1cc(/C=C/C(=O)CC(=O)/C=C/c2ccc(O)c(OC)c2)ccc1O gave a Tmax of 120 min (HPLC; Swiss mouse; plasma; oral; 2 g/kg).
With CC(C)c1cnn2c(NCc3ccccc3)cc(NC[C@H]3CCNC[C@@H]3O)nc12 the Tmax was 120 min (male CD-1 mouse; plasma; oral).
For CC(C)(Nc1nc(-c2ccccn2)nc2ccccc12)c1ccccn1, the Tmax was 342 min (female BALB/c mouse; plasma; oral; 50 mg/kg).
CCc1cc(OC)c2nccc(N3CCc4c(cc(Cn5ccnc5)cc4-c4cn(C)nc4C(F)(F)F)C3=O)c2c1 has a Tmax of 42 min (male CD-1 mouse; plasma; oral; 50 mg/kg).
COc1ccc(C(O)COc2ccc(-c3csc(-c4ccc(OCC(O)c5ccc(OC)c(OC)c5)cc4)n3)cc2)cc1OC (stereo not drawn) has a Tmax of 60 min (C57BL/6 mouse; plasma; oral; 10 mg/kg).
The Tmax of O=C(c1nc2ccc(F)cc2[nH]1)c1c[nH]c2c(F)cccc12 is reported as roughly 15 min (female mouse; plasma; intraperitoneal; 6 mg/kg).
For CN1CCN(C(=O)CN[C@@H]2C[C@H]2c2ccc(OCc3ccccc3)cc2)CC1, the Tmax was 4.8 min (mouse; plasma; intraperitoneal; 10 mg/kg).
With CCCc1c(C2CCCCN2CCN2CCOCC2)[nH]c2cc(OC(F)(F)F)ccc12 (stereo not drawn) the Tmax was 60 min (male mouse; plasma; oral; 30 mg/kg).
COc1nc(-c2cc(C)c(N[C@@H](C)c3c(F)cc(F)cc3F)nn2)ccc1-n1cnc(C)c1 gave a Tmax of 120 min (male CD-1 mouse; plasma; oral; 5 mg/kg; single dose).
C=CC(=O)N1CC2CC(n3nc(-c4ccc(C(=O)Nc5ccccn5)cc4)c4c(N)ncnc43)CC2C1 (stereo not drawn) gave a Tmax of 15 min (SCID mouse; plasma; oral; 3 mg/kg).
CC(C)(C)c1ccc(O)c(CN(Cc2cc(C(C)(C)C)ccc2O)C2CCC(NC(N)=O)CC2)c1 (stereo not drawn) gave a Tmax of 30 min (male C57BL/6 mouse; plasma; oral; 10 mg/kg; single dose).
Cc1cc(Nc2ccc(S(F)(F)(F)(F)F)cc2)n2ncnc2n1 has a Tmax of 120 min (male Swiss mouse; plasma; oral; 100 mg/kg; single dose).
The Tmax of CC(C)(C)c1cc(NC(=O)Nc2ccc(Oc3ccnc4[nH]c(=O)cnc34)cc2F)n(-c2ccccc2)n1 is reported as 30 min (BALB/c mouse; plasma; oral; 10 mg/kg).
For CCc1ccc(Cc2cc([C@@H]3O[C@H](CO)[C@@H](O)[C@H](O)[C@H]3O)cc3c2CCC3)cc1, the Tmax was 30 min (male C57BL/6 mouse; plasma; oral; 1 mg/kg).
CNC(=O)c1cc(OC)cc2c(N3CCc4c(cc(Cn5ccnc5)cc4-c4cn(C)nc4C(F)(F)F)C3=O)ccnc12 has a Tmax of 48 min (male CD-1 mouse; plasma; oral; 50 mg/kg).
For CN1C(=O)c2ccccc2[S@+]([O-])c2ccc(C(=O)NCCc3cccs3)cc21, the Tmax was 15 min (male C57BL/6 mouse; plasma; intraperitoneal; 30 mg/kg; single dose).
OC[C@H]1O[C@@H](c2ccc(Cl)c(Cc3ccc(O[C@H]4CCOC4)cc3)c2)[C@H](O)[C@@H](O)[C@@H]1O has a Tmax of 4.8 min (CD-1 mouse; plasma; intravenous; 5 mg/kg).
[Cl-].c1csc([I+]c2cccs2)c1 gave a Tmax of no more than 1 min (mouse; plasma; intraperitoneal).
For CNCCN(C)c1cc(C#N)cc(CCc2cc(C)cc(N)n2)c1, the Tmax was 240 min (male BALB/c mouse; brain; oral; 10 mg/kg).
COc1ccc(C[C@@H](C(=O)NO)n2cc(CNS(=O)(=O)c3ccc(-c4ccccc4)s3)nn2)cc1 gave a Tmax of 20 min (female CD-1 mouse; plasma; intraperitoneal; 50 mg/kg).
For CSc1cc(Oc2ccnc3[nH]c(=O)cnc23)ccc1NC(=O)Nc1cc(C(C)(C)C)nn1-c1ccccc1, the Tmax was 60 min (BALB/c mouse; plasma; intravenous; 2 mg/kg).
COC(=O)CN(CCCc1ccccc1)CC(=O)N[C@@H](Cc1c[nH]cn1)c1nc(C)no1 has a Tmax of 10 min (male C57BL/6 mouse; plasma; intraperitoneal; 30 mg/kg).
The Tmax of COc1ccc2nccc(N3CCc4c(cc(Cn5ccnc5)cc4-c4cn(C)nc4C(F)(F)F)C3=O)c2c1 is reported as 78 min (male CD-1 mouse; plasma; oral; 50 mg/kg).
The Tmax of Cc1noc([C@H](Cc2c[nH]cn2)NC(=O)CN(CCCc2ccccc2)CC(=O)O)n1 is reported as 10 min (male C57BL/6 mouse; plasma; intraperitoneal; 30 mg/kg).
For CCc1cc(C(=O)NC)c2nccc(N3CCc4c(cc(Cn5ccnc5)cc4-c4cn(C)nc4C(F)(F)F)C3=O)c2c1, the Tmax was 48 min (male CD-1 mouse; plasma; oral; 50 mg/kg).
With COc1ccc2c3c1O[C@H]1C[C@@H](OC(=O)c4ccccc4)C=C[C@@]31CCN(C)C2 the Tmax was 3 min (mouse; blood; intravenous; 3 mg/kg).
For Cc1ccc(NC(=O)c2ccc(CN3CCN(C)CC3)cc2)cc1Nc1nccc(-c2cncc(-c3oncc3C)c2)n1, the Tmax was 120 min (male C57BL/6 mouse; brain; oral; 100 mg/kg/day).
The Tmax of Cc1cc(Nc2ccc3ccccc3c2)n2ncnc2n1 is reported as 30 min (male Swiss mouse; plasma; oral; 50 mg/kg; single dose).
CC(C)NC(=O)COc1cccc(-c2nc(Nc3ccc4[nH]ncc4c3)c3ccccc3n2)c1 has a Tmax of no more than 120 min (male C57BL/6 mouse; plasma; oral; 100 mg/kg).
With Cc1ccc2cncc(N3CCc4c(cc(Cn5ccnc5)cc4-c4cn(C)nc4C(F)(F)F)C3=O)c2c1 the Tmax was 78 min (male CD-1 mouse; plasma; oral; 50 mg/kg).
For COc1nc(-c2cc(C)c(N[C@@H](C)c3ccc(F)cc3)nn2)ccc1-n1cnc(C)c1, the Tmax was 4.98 min (male CD-1 mouse; plasma; intravenous; 1 mg/kg; single dose).
For CN1CCC[C@H](CN2c3ccccc3Sc3ccccc32)C1.Cl, the Tmax was 120 min (mouse; plasma; oral; 64 mg/kg; single dose).
